The results in this text go back to ChEMBL document CHEMBL1123314, “Adriamycin analogues. Preparation and biological evaluation of some N-(trifluoroacetyl)-14-O-[(N-acetylamino)acyl]adriamycin derivatives” (J Med Chem, 1986).

The nature of data set [1]: % hydrolysis in 60 min.
The test system of a further data set is CCRF-CEM. The data set can be described thus: In vitro antitumor activity in CCRF-CEM culture of human leukemic lymphocytes. The class given is functional. The conditions noted are these: read-out: ID50 (the source's name). In outline: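 CCRF-CEM human leukemic lymphoblasts were grown in suspension in Eagle's MEM with 10% fetal bovine serum and exposed to drug continuously for 48 h. ID50 is the concentration giving 50% reduction in growth relative to untreated control cultures.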

Data set [2] can be described thus: Half-life time of the compound. The class given is ADME.
For a further data set, the system named is Mus musculus. The data set can be described thus: Compound was evaluated in vivo for antileukemic activity in B6D2F1 male mice. The class given is functional. The essentials:
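P388 leukemia model, run essentially per NCI standard protocols: 10⁶ tumor cells injected ip into B6D2F1 male mice on day 0. Drug given ip once daily for 4 days starting day 1; highest dose tested 50 mg/kg per day. Read-out is percent increase in life span (ILS) versus untreated controls, with long-term survivors (>40 days) noted.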

A short description of data set [3]: % hydrolysis in 60 min. This is another data set of the same source.

One may read the half-life as how long it takes for the measured level to halve. Lower therefore signals fast loss. In general, ILS refers to the gain in survival time of treated over control animals, in per cent.

Molecule `COc1cccc2c1C(=O)c1c(O)c3c(c(O)c1C2=O)C[C@@](O)(C(=O)COC(=O)C(NC(C)=O)C(C)C)C[C@@H]3OC1CC(NC(=O)C(F)(F)F)C(O)C(C)O1` (some centres undefined) registered a % hydrolysis at 1 h in the data set “% hydrolysis in 60 min [1]” of 8%. Besides, the IC50 in the data set on CCRF-CEM was determined as 140 nM.
For `COc1cccc2c1C(=O)c1c(O)c3c(c(O)c1C2=O)C[C@@](O)(C(=O)COC(=O)CCC(NC(C)=O)C(N)=O)C[C@@H]3OC1CC(NC(=O)C(F)(F)F)C(O)C(C)O1` (some centres undefined), the IC50 with CCRF-CEM stood at 120 nM. The molecule further returned a half-life in data set [2] of 24 min.
On to `COc1cccc2c1C(=O)c1c(O)c3c(c(O)c1C2=O)C[C@@](O)(C(=O)COC(=O)CNC(C)=O)C[C@@H]3OC1CC(NC(=O)C(F)(F)F)C(O)C(C)O1` (some centres undefined), for which the increase in life span (ILS) in the data set on Mus musculus is 105%. Besides, the IC50 in the data set on CCRF-CEM came to 140 nM. Further, the half-life in data set [2] is 10 min.
In turn, `COc1cccc2c1C(=O)c1c(O)c3c(c(O)c1C2=O)C[C@@](O)(C(=O)COC(=O)C(Cc1ccccc1)NC(C)=O)C[C@@H]3OC1CC(NC(=O)C(F)(F)F)C(O)C(C)O1` (some centres undefined) came in with an ILS in the data set on Mus musculus of 173%. For the same molecule, the IC50 in the data set with CCRF-CEM worked out at 90 nM. In addition, in data set [2], the half-life was determined as 14 min.
In the case of `COc1cccc2c1C(=O)c1c(O)c3c(c(O)c1C2=O)C[C@@](O)(C(=O)COC(=O)C(CC(C)C)NC(C)=O)C[C@@H]3OC1CC(NC(=O)C(F)(F)F)C(O)C(C)O1` (some centres undefined), the IC50 in the data set with CCRF-CEM is 150 nM. The half-life in data set [2] stood at 65 min.
As for `COc1cccc2c1C(=O)c1c(O)c3c(c(O)c1C2=O)C[C@@](O)(C(=O)COC(=O)C(CCSC)NC(C)=O)C[C@@H]3OC1CC(NC(=O)C(F)(F)F)C(O)C(C)O1` (some centres undefined), in the data set with Mus musculus, the ILS is on record as 136%. The IC50 in the data set with CCRF-CEM turned out to be 830 nM. In data set [2], this molecule yielded a half-life of 38 min.
In the data set “% hydrolysis in 60 min [3]”, `COc1cccc2c1C(=O)c1c(O)c3c(c(O)c1C2=O)C[C@@](O)(C(=O)COC(=O)C1CCCN1C(C)=O)C[C@@H]3OC1CC(NC(=O)C(F)(F)F)C(O)C(C)O1` (some centres undefined) registered a % hydrolysis at 1 h of 4%. In addition, the IC50 with CCRF-CEM worked out at 300 nM.
With `COc1cccc2c1C(=O)c1c(O)c3c(c(O)c1C2=O)C[C@@](O)(C(=O)COC(=O)C(C)NC(C)=O)C[C@@H]3OC1CC(NC(=O)C(F)(F)F)C(O)C(C)O1` (some centres undefined), in the data set on Mus musculus, the ILS is listed as 163%. Besides, in the data set with CCRF-CEM, the IC50 was 150 nM. The same molecule yielded a half-life in data set [2] of 18 min.
Consider `COc1cccc2c1C(=O)c1c(O)c3c(c(O)c1C2=O)C[C@@](O)(C(=O)COC(=O)CNC(=O)c1ccccc1)C[C@@H]3OC1CC(NC(=O)C(F)(F)F)C(O)C(C)O1` (some centres undefined), for which the IC50 with CCRF-CEM was determined as 120 nM. The same molecule returned a half-life in data set [2] of 3.5 min.
In the case of `COc1cccc2c1C(=O)c1c(O)c3c(c(O)c1C2=O)C[C@@](O)(C(=O)CO)C[C@@H]3O[C@H]1C[C@H](N)[C@H](O)[C@H](C)O1` [DOXORUBICIN], the increase in life span (ILS) in the data set with Mus musculus is 145%. Moreover, the IC50 with CCRF-CEM worked out at 30 nM.
Regarding `COc1cccc2c1C(=O)c1c(O)c3c(c(O)c1C2=O)C[C@@](O)(C(=O)COC(=O)CCC(NC(C)=O)C(=O)O)C[C@@H]3OC1CC(NC(=O)C(F)(F)F)C(O)C(C)O1` (some centres undefined), the IC50 in the data set on CCRF-CEM was 160 nM. In addition, in data set [2], the half-life amounted to 16 min.
For the molecule `CCCCC(=O)OCC(=O)[C@]1(O)Cc2c(O)c3c(c(O)c2[C@@H](OC2CC(NC(=O)C(F)(F)F)C(O)C(C)O2)C1)C(=O)c1c(OC)cccc1C3=O` (some centres undefined), in the data set on CCRF-CEM, the IC50 turned out to be 230 nM.
`COc1cccc2c1C(=O)c1c(O)c3c(c(O)c1C2=O)C[C@@](O)(C(=O)COC(=O)CC(NC(C)=O)C(=O)O)C[C@@H]3OC1CC(NC(=O)C(F)(F)F)C(O)C(C)O1` (some centres undefined): in the data set on CCRF-CEM, the IC50 came out at 1000 nM. The molecule also registered a half-life in data set [2] of 18 min.
